DENV2 CPE = inhibitors of DENV2 cytopathic effect, primary screen, cell-based, plate reader, single concentration | CPE inhibition, % at 9.99 µM | DENV2-infected cells, cytopathic effect rescue | AID 651640, 2012 | actives 1.7% (n = 350,000); in the data active = CPE inhibition above about 20%, passing the limit was not always enough; inconclusive = no clear call, values can overlap the other calls; tested in BHK-21 cells;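 also: 0% = median of neutral control wells and 100% = median of positive control wells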
Xi reactivation = activators of inactive X chromosome reactivation, primary screen, imaging, XiGFP fibroblasts, GFP high-content imaging, set 2; activation, % at 7.58 µM; XiGFP mouse fibroblasts, % GFP-positive cells imaging, 3 d; cells co-treated with 5-aza-dC sensitizer; scaled so ellipticine positive control = 100%; actives 0.055% (n = 360,000);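 active = mean normalized replicate activation at least 10% and every replicate at or above 10%; inconclusive = only one of the two criteria met; inactive = mean below 10% and not all replicates reach 10%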;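 also: 0% = median of on-plate neutral control wells and 100% = ellipticine 6 µM median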
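System: 68-5-11 XiGFP fibroblast line | Buffer or medium: DMEM containing 5-aza-dC | Compound: Single point | Times: Compounds 3 days, fix/stain 15 min at room temperature | Benchmarks: Positive control ellipticine, 6 µM final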
E-sel inducer = E-selectin induction in HUVECs, primary screen, imaging, HUVEC, immunofluorescence imaging, single point; normalized: neutral wells 0, TNF-alpha wells 100; activation, % at 7.58 µM; actives 0.37% (n = 260,000);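 active = mean E-selectin-positive cell signal at least 10% of the positive control, reached in at least 60% of replicates, without over 20% cell loss; inconclusive = no rule given, readout overlaps actives, possibly toxicity-flagged; inactive = the rest, including those meeting only one limit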
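Test system – human umbilical vein endothelial cells (HUVEC), E-selectin induction · Input – 3,000 HUVEC seeded per well · Buffer or medium – EGM-2, gelatin · Compound dosing – single-point compound dose · Detection – immunofluorescence imaging · Measure – percent E-selectin-positive cells · Controls – TNF-alpha high, DMSO low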
S100A4 inh HTS = inhibitors of S100A4-myosin IIA peptide binding, primary screen, biochemical, fluorescence polarization, TAMRA-MyoIIA peptide. Protein S100-A4 (Homo sapiens), P26447. inhibition, % at 10.7 µM. actives 0.14% (n = 360,000);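 active = mean inhibition of at least 70% across replicates, with every replicate also reaching that level; inconclusive = mean inhibition reaches 70% but some replicates fall short; inactive = mean inhibition below 70%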
Target sequence (P26447 whole entry, looked up): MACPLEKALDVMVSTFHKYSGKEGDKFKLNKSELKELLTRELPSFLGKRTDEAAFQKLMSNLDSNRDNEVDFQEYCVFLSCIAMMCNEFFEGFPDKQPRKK
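Material: S100A4 monomer protein | Medium: HEPES pH 7.2 with CaCl2, KCl, NaCl, DTT, Triton | Reagent: Labelled myosin peptide probe, 5 nM | Doses: One dose per compound | Times: 5 min incubation before reading | Benchmarks: Neutral control DMSO, positive control TFP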
The depositor's hits bear a star. In the library only some 2% were active in any assay of this set; here they are far more common.

C/C=C/c1ccc([C@H]2[C@@H](CO)N(C(=O)COC)[C@@H]2CNC(=O)C2CC2)cc1 was read as DENV2 CPE 4, Xi reactivation 0, E-sel inducer 0 and S100A4 inh HTS 1.
Screening CC(CNC(=O)[C@H]1O[C@@H](n2cnc3c(=O)[nH]c(N)nc32)[C@H](O)[C@@H]1O)c1ccccc1 (stereo partly drawn) returned DENV2 CPE 68*, Xi reactivation 0, E-sel inducer 0 and S100A4 inh HTS -3.
For O=C(N/N=C/c1ccc(O)cc1O)NC12CC3CC(CC(C3)C1)C2 the results were DENV2 CPE 50*, Xi reactivation 0, E-sel inducer 0 and S100A4 inh HTS -2.
Screening C[C@H]1CN([C@@H](C)CO)C(=O)c2cccc(NS(=O)(=O)c3ccc(F)cc3)c2O[C@@H]1CN(C)Cc1ccc(Cl)c(Cl)c1 returned DENV2 CPE 23*, Xi reactivation 0, E-sel inducer 0 and S100A4 inh HTS 0.
For CCCC(=O)Nc1ccc2c(c1)OC[C@H](C)N(Cc1ccccc1)C[C@H](C)[C@@H](OC)CN(C)C2=O the results were DENV2 CPE 32*, Xi reactivation 0, E-sel inducer 0 and S100A4 inh HTS 10.
`Cc1ccc(NC(=O)COC(=O)c2c(C)nn(-c3ccccc3)c2C)cc1` gave DENV2 CPE -5, Xi reactivation 0, E-sel inducer -1 and S100A4 inh HTS 0.
For CO[C@@H]1CN(C)C(=O)c2cc(NC(C)=O)ccc2OC[C@@H](C)N(Cc2nccs2)C[C@H]1C the results were DENV2 CPE 7, Xi reactivation 0, E-sel inducer 0 and S100A4 inh HTS 1.
Screening CC(C)NC(=O)N1[C@H](CO)[C@H]2c3ccccc3N(C(=O)Nc3ccc(F)cc3)C[C@H]21 returned DENV2 CPE 27*, Xi reactivation 0, E-sel inducer 0 and S100A4 inh HTS -3.
`COc1ccccc1NC(=O)CCC(=O)N/N=C(/C)c1ccc(C)cc1` gave DENV2 CPE 1, Xi reactivation 0, E-sel inducer 1 and S100A4 inh HTS -6.
c1ccc(COc2ccc(OCCOCCn3cncn3)cc2)cc1 was read as S100A4 inh HTS -2.
COc1ccc(S(=O)(=O)N(C)C[C@@H]2Oc3ccc(NC(=O)C4CCCCC4)cc3CC(=O)N([C@H](C)CO)C[C@@H]2C)cc1 was read as DENV2 CPE 6, Xi reactivation 0, E-sel inducer 0 and S100A4 inh HTS 9.
CO[C@H]1CN(C)C(=O)c2cc(NC(=O)c3ccc4c(c3)OCO4)ccc2OC[C@@H](C)N(CCC(F)(F)F)C[C@@H]1C was read as DENV2 CPE -9, Xi reactivation 0, E-sel inducer 0 and S100A4 inh HTS 10.
Screening Cc1noc(C)c1S(=O)(=O)N(C)C[C@H]1Oc2ccc(NS(C)(=O)=O)cc2CC(=O)N([C@H](C)CO)C[C@H]1C returned DENV2 CPE -5, Xi reactivation 0, E-sel inducer -5 and S100A4 inh HTS -15.
`Cc1c(NS(=O)(=O)c2cc(C(=O)NCc3cccnc3)cc(Cl)c2Cl)c(=O)n(-c2ccccc2)n1C` gave DENV2 CPE -5, Xi reactivation 0, E-sel inducer 1 and S100A4 inh HTS 7.
`C[C@@H]1CN([C@H](C)CO)C(=O)c2cc(NC(=O)Nc3ccc(C(F)(F)F)cc3)ccc2O[C@@H]1CN(C)Cc1ccc(Cl)c(Cl)c1` gave DENV2 CPE 46*, Xi reactivation -1, E-sel inducer -3 and S100A4 inh HTS 3.
Screening CCNC(=O)c1cc2c(c(-c3cccc(-c4cccc(OC)c4)c3)n1)[C@H](CCO)N([S@@](=O)C(C)(C)C)C2 returned DENV2 CPE 3, Xi reactivation 0, E-sel inducer 0 and S100A4 inh HTS -19.
Screening C/C=C/c1ccc([C@@H]2[C@@H](CNC(=O)C3CC3)N(C(=O)CC)[C@H]2CO)cc1 returned DENV2 CPE 26*, Xi reactivation 0, E-sel inducer 0 and S100A4 inh HTS -8.
CC(C)C(=O)NNS(=O)(=O)c1ccccc1 was read as DENV2 CPE -1, Xi reactivation 0 and S100A4 inh HTS 4.
`Cc1c(NC(=O)CN2CCCC(C)C2)ccc2nsnc12` (stereo not drawn) gave DENV2 CPE -3, Xi reactivation 0, E-sel inducer 3 and S100A4 inh HTS -2.
`O=C(c1ccc(F)cc1)N1CCC(C(=O)N2CCCc3ccccc32)CC1` gave DENV2 CPE 31*, Xi reactivation 0, E-sel inducer 0 and S100A4 inh HTS 1.
C[C@H](CO)N1C[C@H](C)[C@@H](CN(C)S(=O)(=O)c2ccccc2)Oc2ccc(NC(=O)Cn3cnnn3)cc2C1=O was read as DENV2 CPE -5, Xi reactivation 0, E-sel inducer 0 and S100A4 inh HTS -9.
Screening Cc1nc(C(F)(F)F)ccc1C(=O)Nc1ccc(C(F)(F)F)cn1 returned DENV2 CPE 0, Xi reactivation 0, E-sel inducer -1 and S100A4 inh HTS -3.
`CC(C)NC(=O)Nc1ccc2c(c1)CC(=O)N([C@H](C)CO)C[C@H](C)[C@H](CN(C)Cc1ccc(Cl)c(Cl)c1)O2` gave DENV2 CPE -2, Xi reactivation 0, E-sel inducer 59* and S100A4 inh HTS 4.
For CCCN1C[C@H](C)[C@H](OC)CN(C)C(=O)c2ccc(NC(=O)Nc3cccc(F)c3)cc2OC[C@H]1C the results were DENV2 CPE 25*, Xi reactivation 0, E-sel inducer 0 and S100A4 inh HTS -7.
Screening COc1ccc(CCCC(=O)Nc2cc(C)ccc2OC)cc1 returned DENV2 CPE 5, Xi reactivation 0 and S100A4 inh HTS 0.
Screening COc1ccc(CN(C)C[C@@H]2OCCCC[C@@H](C)Oc3ccc(NS(=O)(=O)c4cccs4)cc3C(=O)N([C@@H](C)CO)C[C@H]2C)cc1 returned DENV2 CPE 27*, Xi reactivation 0, E-sel inducer 0 and S100A4 inh HTS 17.
For CC(C)NC(=O)N(C)C[C@H]1Oc2ccc(NC(=O)CCC(F)(F)F)cc2CC(=O)N([C@H](C)CO)C[C@@H]1C the results were DENV2 CPE -14, Xi reactivation 0, E-sel inducer 43* and S100A4 inh HTS -6.
CCOC(=O)c1c(SCCN2CCCCC2)n(-c2ccccc2)c(=S)n(-c2ccccc2)c1=O was read as DENV2 CPE 23*, Xi reactivation 0 and S100A4 inh HTS 0.
For O=C(Nc1ccc(F)cc1)N1CCCCN2[C@@H](CO)[C@H](c3ccc(-c4ccncc4)cc3)[C@@H]2C1 the results were DENV2 CPE 30*, Xi reactivation 0, E-sel inducer 0 and S100A4 inh HTS -10.
Screening C[C@@H]1CN([C@H](C)CO)C(=O)c2cc(NC(=O)Nc3ccc4c(c3)OCO4)ccc2O[C@@H](C)CCCCO[C@H]1CN(C)S(=O)(=O)c1ccc(Cl)cc1 returned DENV2 CPE 38*, Xi reactivation 0, E-sel inducer 2 and S100A4 inh HTS 2.

Screens as filed in PubChem.
